ChEMBL document CHEMBL4033616, “Identification of spirobisnaphthalene derivatives with anti-tumor activities from the endophytic fungus Rhytidhysteron rufulum AS21B” (Bioorg Med Chem, 2017)
pIC50: −log10 of the molar value.

Legend:
Ramos = test: Cytotoxicity against human Ramos cells assessed as decrease in cell viability after 24 hrs by CellTiter-Glo assay; format: functional, cell-based
How it was run: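 Human lymphoma Ramos cells, expanded to exponential growth in RPMI 1640 plus 10% (v/v) fetal calf serum under humidified 5% CO2. Seeded cells were treated with compounds at the indicated concentrations, 37 °C, 24 h. Viability was measured from the cellular ATP level with the CellTiter-Glo kit.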

NCI-H1975 = test: Cytotoxicity against human NCI-H1975 cells assessed as decrease in cell viability after 72 hrs by CellTiter-Glo assay; format: functional, cell-based; conditions: NCI-H1975, 72 h
How it was run: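 NSCLC H1975 cells grown to exponential phase in RPMI 1640 with 10% (v/v) fetal calf serum, humidified 5% CO2. Seeded cells were exposed to compounds at the indicated concentrations for 72 h at 37 °C. Viability was read as the ATP level in living cells (CellTiter-Glo).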

SMILES	pIC50 (Ramos)	pIC50 (NCI-H1975)
O=C1C=C[C@@H](O)[C@@H]2C1=CCCC21Oc2cccc3cccc(c23)O1	7.32	5.93
O[C@H]1[C@@H]2[C@H]([C@@H](O)CCC23Oc2cccc4cccc(c24)O3)[C@@H](O)C[C@@H]1O	< 4.00	< 4.00
O=C1CCC(O)c2cccc(O)c21 (stereo unspecified) [4,8-DIHYDROXY-1-TETRALONE]	4.64	4.30
O=C1C2=CCCC3(Oc4cccc5cccc(c45)O3)[C@@H]2[C@H](O)[C@@H]2O[C@H]12	4.75	5.14
O=C1CCC2(Oc3cccc4cccc(c34)O2)c2c(O)ccc(O)c21 [PALMARUMYCIN CP17]	4.48	< 4.00
CO[C@@H]1CC(=O)C2=CCCC3(Oc4cccc5cccc(c45)O3)[C@@H]2[C@@H]1O	6.34	4.99
O=C1CC[C@]23Oc4ccc(O)c5c4[C@@](C=CC5=O)(Oc4cccc1c42)O3	4.08	< 4.00
Oc1cccc2c1[C@@H](O)CCC21Oc2cccc3cccc(c23)O1	< 4.00	< 4.00
CN(C)C/C=C/C(=O)Nc1cc2c(Nc3ccc(F)c(Cl)c3)ncnc2cc1O[C@H]1CCOC1 [AFATINIB]	–	5.71
CO[C@H]1CCC2(Oc3cccc4cccc(c34)O2)C2=C1C(=O)C=CC2=O	4.50	< 4.00
O=C1C=C[C@]2(Oc3cccc4c(O)ccc(c34)O2)c2ccccc21	4.82	< 4.00
CC(=O)O[C@@H]1C=CC(=O)C2=CCCC3(Oc4cccc5cccc(c45)O3)[C@@H]21	7.74	6.60
C=CC(=O)N1CCC[C@@H](n2nc(-c3ccc(Oc4ccccc4)cc3)c3c(N)ncnc32)C1 [IBRUTINIB]	4.54	–
O=C1CCC2(Oc3cccc4cccc(c34)O2)c2cccc(O)c21 [PALMARUMYCIN CP2]	4.74	< 4.00
